These results are taken from ChEMBL document CHEMBL1144619, “The synthesis and biological evaluation of novel series of nitrile-containing fluoroquinolones as antibacterial agents” (Bioorg Med Chem Lett, 2007).

In brackets after ≈: the same amount, converted by molar mass. Some results are limits rather than exact numbers.

The nature of data set [1]: Volume of distribution in rat at 1 mg/kg, iv. Also noted: dose 1 mg/kg, route intravenous. Particulars: in vivo, read-out: Vdss. It is filed as ADME, organism-based.
In data set [2] the test system is Staphylococcus aureus. The data set can be described thus: Antibacterial activity against Staphylococcus aureus UC76. It is filed as functional.
Data set [3] has as its system Haemophilus influenzae. The data set can be described thus: Antibacterial activity against Haemophilus influenzae HI3542. The format is functional. As to conditions: HI-3542.
Data set [4] concerns Streptococcus pneumoniae. The data set can be described thus: Antibacterial activity against Streptococcus pneumoniae SV1. It is filed as functional.
Data set [5] relates to Rattus norvegicus. Put plainly: AUC in rat at 1 mg/kg, iv. The format is ADME, organism-based, Plasma. Also noted: dose 1 mg/kg, route intravenous. Particulars: in vivo.
The target in data set [6] is Voltage-gated inwardly rectifying potassium channel KCNH2 (Homo sapiens, UniProt Q12809). Put plainly: Displacement of [3H]dofetilide from human ERG by fliter binding assay. Background: Loss of bound radioactivity is the signal in a displacement assay; it reports binding, not function.
Sequence of Voltage-gated inwardly rectifying potassium channel KCNH2 (Q12809 whole entry): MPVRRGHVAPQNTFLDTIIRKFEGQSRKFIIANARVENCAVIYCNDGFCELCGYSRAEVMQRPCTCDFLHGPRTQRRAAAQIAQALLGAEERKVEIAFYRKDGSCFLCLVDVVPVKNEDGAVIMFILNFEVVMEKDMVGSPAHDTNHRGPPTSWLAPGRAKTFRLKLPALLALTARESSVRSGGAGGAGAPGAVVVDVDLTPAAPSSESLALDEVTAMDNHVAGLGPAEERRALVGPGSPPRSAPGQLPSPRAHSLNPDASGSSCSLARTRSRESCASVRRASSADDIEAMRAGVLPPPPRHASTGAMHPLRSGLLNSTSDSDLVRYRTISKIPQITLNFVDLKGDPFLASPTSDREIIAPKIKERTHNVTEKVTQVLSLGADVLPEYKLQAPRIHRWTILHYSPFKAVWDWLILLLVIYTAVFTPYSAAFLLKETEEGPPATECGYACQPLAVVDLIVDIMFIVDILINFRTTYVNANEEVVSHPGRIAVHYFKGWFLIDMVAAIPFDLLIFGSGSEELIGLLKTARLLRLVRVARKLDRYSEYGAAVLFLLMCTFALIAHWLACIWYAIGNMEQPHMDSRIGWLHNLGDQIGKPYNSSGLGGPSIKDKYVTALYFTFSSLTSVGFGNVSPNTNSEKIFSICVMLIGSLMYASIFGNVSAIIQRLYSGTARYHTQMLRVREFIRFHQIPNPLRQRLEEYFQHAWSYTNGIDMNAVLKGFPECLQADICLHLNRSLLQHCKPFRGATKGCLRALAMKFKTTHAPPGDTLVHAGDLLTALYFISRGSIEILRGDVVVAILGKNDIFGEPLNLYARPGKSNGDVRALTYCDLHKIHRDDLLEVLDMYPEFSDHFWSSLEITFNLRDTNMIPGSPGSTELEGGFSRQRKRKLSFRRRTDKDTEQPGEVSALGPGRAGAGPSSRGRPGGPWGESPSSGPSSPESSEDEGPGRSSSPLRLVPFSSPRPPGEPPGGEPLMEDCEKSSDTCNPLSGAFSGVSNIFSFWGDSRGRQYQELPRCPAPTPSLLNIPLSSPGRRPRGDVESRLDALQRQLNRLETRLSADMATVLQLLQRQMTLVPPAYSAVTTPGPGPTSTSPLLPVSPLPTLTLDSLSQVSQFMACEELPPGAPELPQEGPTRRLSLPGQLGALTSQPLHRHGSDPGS
Data set [7] in a line: Clearance in rat at 1 mg/kg, iv. As to conditions: in vivo. Also noted: dose 1 mg/kg, route intravenous. It is filed as ADME, organism-based.
Data set [8] deals with Moraxella catarrhalis. The data set can be described thus: Antibacterial activity against Moraxella catarrhalis BC-3531. It is filed as functional.
The test system of data set [9] is Staphylococcus aureus. The data set can be described thus: Antibacterial activity against Staphylococcus aureus SA2552. The format is functional.
Data set [10] in a line: Half life in rat at 1 mg/kg, iv. The format is ADME, organism-based. On the set-up: dose 1 mg/kg, route intravenous. Particulars: in vivo.
Data set [11] is described as follows: Cmax in rat at 5 mg/kg, po. It is filed as ADME, organism-based. On the set-up: dose 5 mg/kg, route oral. Particulars: in vivo.
Data set [12] can be described thus: Bioavailability in rat at 5 mg/kg, po. The format is ADME, organism-based. Particulars: in vivo.
In data set [13] the test system is Streptococcus pneumoniae. Put plainly: Antibacterial activity against fluoroquinolone resistance Streptococcus pneumoniae SP3765. It is filed as functional.
In data set [14] the target is hERG (KCNH2) (Homo sapiens, UniProt Q12809). Put plainly: Displacement of [3H]dofetilide from human ERG at 300 uM. As to conditions: probe [3H]dofetilide. A digest of the protocol: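 Radioligand filter-binding assay measuring displacement of [3H]-dofetilide from the hERG channel, run as in a patent protocol.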
Sequence of hERG (KCNH2) (Q12809 whole entry): as above

The Ki is the dissociation constant of the complex between target and ligand, obtained from inhibition or displacement. A low value points to tighter binding. By clearance is commonly meant the volume of plasma or blood freed of the substance per unit of time. By half-life is commonly meant how long it takes for the measured level to halve. A high value points to slow decline. One may read the Cmax as the peak of the concentration-time curve. The bioavailability is the share of a dose that reaches the circulation, judged against a reference dose that is usually intravenous. As a reminder, the inhibition is the percentage by which the read-out fell short of the control. In the case of `COc1c(N2CC[C@@H]([C@H](C)NCCC#N)C2)c(F)cc2c(=O)c(C(=O)O)cn(C3CC3)c12`, the Vd in [1] is 2.5 L/kg. Besides, the MIC in data set [2] turned out to be 0.004 mg/L (≈ 0.00904 µM); in data set [3] it was 0.06 mg/L (≈ 0.136 µM); in data set [4], 0.015 mg/L (≈ 0.0339 µM); in data set [8], 0.06 mg/L (≈ 0.136 µM); in data set [9], 0.008 mg/L (≈ 0.0181 µM); in data set [13], 0.125 mg/L (≈ 0.282 µM). In data set [5], this compound came in with an AUC of 3.5 ug/hr.ml. For the same compound, the Ki in data set [6] is over 150 µM. In addition, the clearance in data set [7] came out at 1.44 L/h/kg. Further, the half-life in data set [10] was 2.7 h. Also, the Cmax in [11] was 1.2 µg/mL. The bioavailability in data set [12] stood at 70%. The same compound returned an inhibition at 300 µM in data set [14] of 2%.
